According to ChEMBL document CHEMBL4138271, “Crystal Structures and Human Leukemia Cell Apoptosis Inducible Activities of Parthenolide Analogues Isolated from Piptocoma rufescens” (J Nat Prod, 2018):
The source made the active and inactive calls. The calls are words filed in the database; no cut-off is given here.

Key:
MOLM-13 [1] = experiment: Induction of apoptosis in human MOLM13 cells assessed as necrotic cells at 1.8 uM after 24 hrs by Annexin-V FITC/7-AAD staining based flow cytometric method (reference value: 0%); format: functional
MOLM-13 [2] = experiment: Induction of apoptosis in human MOLM13 cells assessed as necrotic cells at 0.26 uM after 24 hrs by Annexin-V FITC/7-AAD staining based flow cytometric method (reference value: 0%); format: functional
MOLM-13 [3] = experiment: Induction of apoptosis in human MOLM13 cells assessed as late apoptotic cells at 1.8 uM after 24 hrs by Annexin-V FITC/7-AAD staining based flow cytometric method (reference value: 1.43%); format: functional
EOL1 [4] = experiment: Cytotoxicity against human EOL-1 cells after 72 hrs by MTS assay; format: functional, cell-based; conditions: EOL1, 72 h
EOL1 [5] = experiment: Induction of apoptosis in human EOL-1 cells assessed as early apoptotic cells at 0.26 uM after 24 hrs by Annexin-V FITC/7-AAD staining based flow cytometric method (reference value: 1.94%); format: functional
MOLM-13 [6] = experiment: Induction of apoptosis in human MOLM13 cells assessed as early apoptotic cells at 1.8 uM after 24 hrs by Annexin-V FITC/7-AAD staining based flow cytometric method (reference value: 11.8%); format: functional
EOL1 [7] = experiment: Synergistic antileukemic activity against human EOL-1 cells assessed as concentration required for <= 75% cell survival after 72 hrs in presence of midostaurin by CellTiter 96 AQueous One solution cell proliferation assay; format: functional
MOLM-13 [8] = experiment: Induction of apoptosis in human MOLM13 cells assessed as live cells at 0.59 uM after 24 hrs by Annexin-V FITC/7-AAD staining based flow cytometric method (reference value: 86.8%); format: functional
EOL1 [9] = experiment: Induction of apoptosis in human EOL-1 cells assessed as live cells at 0.59 uM after 24 hrs by Annexin-V FITC/7-AAD staining based flow cytometric method (reference value: 97.5%); format: functional
MOLM-13 [10] = experiment: Induction of apoptosis in human MOLM13 cells assessed as live cells at 0.26 uM after 24 hrs by Annexin-V FITC/7-AAD staining based flow cytometric method (reference value: 86.8%); format: functional
MOLM-13 [11] = experiment: Induction of apoptosis in human MOLM13 cells assessed as caspase-3 activation at 10 uM after 72 hrs by immunoblotting analysis; format: functional, cell-based
Summary of the method: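 MOLM-13 cells treated 72 h with test compounds at 10 μM or PKC412 at 10 nM. Cells washed in ice-cold PBS, lysed at 10^8 cells/mL in NP-40 hypertonic buffer (pH 7.5) with protease/phosphatase inhibitors, then run on SDS-PAGE and PVDF. Blots probed 12 h with rabbit monoclonal cleaved caspase-3 (Asp175), β-actin as loading control. Representative of three independent experiments.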

EOL1 [12] = experiment: Induction of apoptosis in human EOL-1 cells assessed as late apoptotic cells at 0.59 uM after 24 hrs by Annexin-V FITC/7-AAD staining based flow cytometric method (reference value: 0.535%); format: functional
[13] = target: Transcription factor p65 (Homo sapiens) (UniProt Q04206); experiment: Inhibition of NFkappaB p65 in human EOL-1 cells at 10 uM after 72 hrs by immunoblotting method; format: cell-based
Transcription factor p65 (Homo sapiens), sequence (Q04206 whole entry): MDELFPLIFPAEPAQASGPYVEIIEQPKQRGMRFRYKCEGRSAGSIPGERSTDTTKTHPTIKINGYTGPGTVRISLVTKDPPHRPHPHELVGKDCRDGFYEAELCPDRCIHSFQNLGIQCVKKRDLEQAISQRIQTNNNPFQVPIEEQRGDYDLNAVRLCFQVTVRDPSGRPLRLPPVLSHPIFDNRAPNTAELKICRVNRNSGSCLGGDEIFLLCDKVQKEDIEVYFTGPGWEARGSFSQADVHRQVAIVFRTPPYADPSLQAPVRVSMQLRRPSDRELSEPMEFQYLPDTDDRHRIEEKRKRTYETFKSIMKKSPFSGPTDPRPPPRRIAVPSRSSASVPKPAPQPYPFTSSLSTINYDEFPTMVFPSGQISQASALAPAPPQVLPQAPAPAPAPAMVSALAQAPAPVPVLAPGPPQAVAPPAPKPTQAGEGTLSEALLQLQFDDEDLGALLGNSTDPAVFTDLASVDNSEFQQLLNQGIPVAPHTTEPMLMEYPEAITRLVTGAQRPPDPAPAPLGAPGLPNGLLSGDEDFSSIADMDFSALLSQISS
Summary of the method: (§1)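 MOLM-13 or EOL-1 cells treated 72 h at 10 μM. Cells washed in ice-cold PBS and lysed in hypertonic NP-40 buffer (10 mM HEPES pH 7.5, 0.5 M NaCl) with protease/phosphatase inhibitors. Protein measured by BCA; SDS-PAGE onto PVDF. Probed 12 h with rabbit monoclonal NF-κB-p65 antibody, goat β-actin as loading control, then chemiluminescence. Blots representative of three independent experiments.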

EOL1 [14] = experiment: Induction of apoptosis in human EOL-1 cells assessed as necrotic cells at 1.8 uM after 24 hrs by Annexin-V FITC/7-AAD staining based flow cytometric method (reference value: 0.032%); format: functional
EOL1 [15] = experiment: Induction of apoptosis in human EOL-1 cells assessed as early apoptotic cells at 1.8 uM after 24 hrs by Annexin-V FITC/7-AAD staining based flow cytometric method (reference value: 1.94%); format: functional
MOLM-13 [16] = experiment: Induction of apoptosis in human MOLM13 cells assessed as late apoptotic cells at 0.59 uM after 24 hrs by Annexin-V FITC/7-AAD staining based flow cytometric method (reference value: 1.43%); format: functional
EOL1 [17] = experiment: Induction of apoptosis in human EOL-1 cells assessed as late apoptotic cells at 1.8 uM after 24 hrs by Annexin-V FITC/7-AAD staining based flow cytometric method (reference value: 0.535%); format: functional
EOL1 [18] = experiment: Induction of apoptosis in human EOL-1 cells assessed as late apoptotic cells at 0.26 uM after 24 hrs by Annexin-V FITC/7-AAD staining based flow cytometric method (reference value: 0.535%); format: functional
EOL1 [19] = experiment: Induction of apoptosis in human EOL-1 cells assessed as caspase-3 activation at 10 uM after 72 hrs by immunoblotting analysis; format: functional, cell-based
Summary of the method: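 EOL-1 cells (RPMI 1640, 10% FBS, 37 °C, 5% CO2) exposed 72 h; compounds at 10 μM, PKC412 at 10 nM. Harvested, PBS-washed, lysed in hypertonic NP-40 buffer with protease/phosphatase inhibitors; SDS-PAGE, PVDF transfer, rabbit monoclonal cleaved caspase-3 (Asp175) antibody 12 h, secondary 1 h, chemiluminescent detection; β-actin loading control. Representative blots of three independent experiments.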

EOL1 [20] = experiment: Induction of apoptosis in human EOL-1 cells assessed as live cells at 0.26 uM after 24 hrs by Annexin-V FITC/7-AAD staining based flow cytometric method (reference value: 97.5%); format: functional
MOLM-13 [21] = experiment: Cytotoxicity against human MOLM13 cells after 72 hrs by MTS assay; format: functional, cell-based; conditions: MOLM-13, 72 h
MOLM-13 [22] = experiment: Induction of apoptosis in human MOLM13 cells assessed as early apoptotic cells at 0.59 uM after 24 hrs by Annexin-V FITC/7-AAD staining based flow cytometric method (reference value: 11.8%); format: functional
EOL1 [23] = experiment: Induction of apoptosis in human EOL-1 cells assessed as live cells at 1.8 uM after 24 hrs by Annexin-V FITC/7-AAD staining based flow cytometric method (reference value: 97.5%); format: functional
MOLM-13 [24] = experiment: Induction of apoptosis in human MOLM13 cells assessed as late apoptotic cells at 0.26 uM after 24 hrs by Annexin-V FITC/7-AAD staining based flow cytometric method (reference value: 1.43%); format: functional
[25] = target: Transcription factor p65 (Homo sapiens) (UniProt Q04206); experiment: Inhibition of NFkappaB p65 in human MOLM13 cells at 10 uM after 72 hrs by immunoblotting method; format: cell-based; summary of the method: as §1
MOLM-13 [26] = experiment: Induction of apoptosis in human MOLM13 cells assessed as live cells at 1.8 uM after 24 hrs by Annexin-V FITC/7-AAD staining based flow cytometric method (reference value: 86.8%); format: functional
MOLM-13 [27] = experiment: Induction of apoptosis in human MOLM13 cells assessed as early apoptotic cells at 0.26 uM after 24 hrs by Annexin-V FITC/7-AAD staining based flow cytometric method (reference value: 11.8%); format: functional
MOLM-13 [28] = experiment: Synergistic antileukemic activity against human MOLM13 cells assessed as concentration required for <= 75% cell survival after 72 hrs in presence of midostaurin by CellTiter 96 AQueous One solution cell proliferation assay; format: functional
HT-29 = experiment: Cytotoxicity against human HT-29 cells after 72 hrs by MTS assay; format: functional, cell-based; conditions: HT-29, 72 h
MOLM-13 [29] = experiment: Induction of apoptosis in human MOLM13 cells assessed as necrotic cells at 0.59 uM after 24 hrs by Annexin-V FITC/7-AAD staining based flow cytometric method (reference value: 0%); format: functional
EOL1 [30] = experiment: Induction of apoptosis in human EOL-1 cells assessed as early apoptotic cells at 0.59 uM after 24 hrs by Annexin-V FITC/7-AAD staining based flow cytometric method (reference value: 1.94%); format: functional
EOL1 [31] = experiment: Induction of apoptosis in human EOL-1 cells assessed as necrotic cells at 0.59 uM after 24 hrs by Annexin-V FITC/7-AAD staining based flow cytometric method (reference value: 0.032%); format: functional
EOL1 [32] = experiment: Induction of apoptosis in human EOL-1 cells assessed as necrotic cells at 0.26 uM after 24 hrs by Annexin-V FITC/7-AAD staining based flow cytometric method (reference value: 0.032%); format: functional

C=C(C)C(=O)O[C@H]1C[C@@]2(C)OC(=CC2=O)/C(C)=C\[C@H]2OC(=O)C(=C)[C@H]12
Activity (MOLM-13 [1]): 9.96% | Activity (MOLM-13 [2]): 0.08% | Activity (MOLM-13 [3]): 87.1% | IC50 (EOL1 [4]): 1000 nM | Activity (EOL1 [5]): 1.9% | Activity (MOLM-13 [6]): 1.25% | Activity (EOL1 [7]): 0.59 µM | Activity (MOLM-13 [8]): 86.5% | Activity (EOL1 [9]): 92.6% | Activity (MOLM-13 [10]): 92.3% | Activity (MOLM-13 [11]): Active | Activity (EOL1 [12]): 4.42% | inhibition [13]: Active | Activity (EOL1 [14]): 4.7% | Activity (EOL1 [15]): 0.24% | Activity (MOLM-13 [16]): 2.42% | Activity (EOL1 [17]): 69.1% | Activity (EOL1 [18]): 0.568% | Activity (EOL1 [19]): Active | Activity (EOL1 [20]): 97.5% | IC50 (MOLM-13 [21]): 1100 nM | Activity (MOLM-13 [22]): 10.9% | Activity (EOL1 [23]): 25.9% | Activity (MOLM-13 [24]): 0.097% | inhibition [25]: Active | Activity (MOLM-13 [26]): 1.66% | Activity (MOLM-13 [27]): 6.62% | Activity (MOLM-13 [28]): 0.44 µM | IC50 (HT-29): 260 nM | Activity (MOLM-13 [29]): 0.214% | Activity (EOL1 [30]): 2.66% | Activity (EOL1 [31]): 0.301% | Activity (EOL1 [32]): 0.032%
